Source: ChEMBL document CHEMBL4261600 (Eur J Med Chem, 2018)

Legend:
[1] = target: Membrane-associated tyrosine- and threonine-specific cdc2-inhibitory kinase (Homo sapiens) (UniProt Q99640); assay: Binding affinity to wild-type human partial length PKMYT1 (A88 to G366 residues) expressed in bacterial expression system assessed as remaining unbound target protein level at 1000 nM by Kinomescan method relative to control
[2] = target: Mitogen-activated protein kinase kinase kinase 1 (Homo sapiens) (UniProt Q13233); assay: Binding affinity to wild-type human partial length MAP3K1 (L1202 to W1512 residues) expressed in mammalian expression system assessed as remaining unbound target protein level at 1000 nM by Kinomescan method relative to control
[3] = target: Misshapen-like kinase 1 (Homo sapiens) (UniProt Q8N4C8); assay: Binding affinity to wild-type human partial length MINK (M1 to K312 residues) expressed in mammalian expression system assessed as remaining unbound target protein level at 1000 nM by Kinomescan method relative to control
[4] = target: Cyclin-dependent kinase 18 (Homo sapiens) (UniProt Q07002); assay: Binding affinity to wild-type human full length PCTK3 (M3 to F474 residues) expressed in bacterial expression system assessed as remaining unbound target protein level at 1000 nM by Kinomescan method relative to control
Method in brief: (§1)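 KINOMEscan competition binding profile across a panel of 468 kinases and mutants, with the inhibitor tested at a single concentration of 1 μM. Binding is reported as percent of control, meaning signal relative to a DMSO control.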

[5] = target: Cyclin-dependent kinase 2 (Homo sapiens) (UniProt P24941); assay: Binding affinity to wild-type human full length CDK2 (M1 to L298 residues) expressed in bacterial expression system assessed as remaining unbound target protein level at 1000 nM by Kinomescan method relative to control
Method in brief: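 Single-point competition binding screen across a panel of 468 kinases and mutants, with the inhibitor at 1 μM. Binding is read out as percent of a DMSO control, and targets below 1 percent control were classed as strong binders.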

[6] = tested on: Tyrosine-protein kinase ABL1 (Homo sapiens), P00519 [Q252H]; assay: Binding affinity to human non-phosphorylated ABL1 Q252H mutant (S229 to K512 residues) expressed in mammalian expression system assessed as remaining unbound target protein level at 1000 nM by Kinomescan method relative to control
Method in brief: (§2)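 KINOMEscan competition-binding profiling across the panel of 468 kinases and mutants, with inhibitor tested at 1 μM. Binding is expressed as percent of control, with DMSO as the reference control.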

[7] = target: Mitogen-activated protein kinase 15 (Homo sapiens) (UniProt Q8TD08); assay: Binding affinity to wild-type human partial length ERK8 (M1 to P437 residues) expressed in bacterial expression system assessed as remaining unbound target protein level at 1000 nM by Kinomescan method relative to control
Method in brief: (§3)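 KINOMEscan binding panel of 468 kinases/mutants. Inhibitor was tested at a single concentration of 1 μM. Binding is reported as percent of control, defined relative to a DMSO control.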

[8] = target: Serine/threonine-protein kinase VRK2 (Homo sapiens) (UniProt Q86Y07); assay: Binding affinity to wild-type human partial length VRK2 (M1 to T336 residues) expressed in mammalian expression system assessed as remaining unbound target protein level at 1000 nM by Kinomescan method relative to control
[9] = target: High affinity nerve growth factor receptor (Homo sapiens) (UniProt P04629); assay: Binding affinity to wild-type human partial length TRKA (G475 to G790 residues) expressed in mammalian expression system assessed as remaining unbound target protein level at 1000 nM by Kinomescan method relative to control
[10] = target: Serine/threonine-protein kinase Nek11 (Homo sapiens) (UniProt Q8NG66); assay: Binding affinity to wild-type human partial length NEK11 (M1 to E313 residues) expressed in mammalian expression system assessed as remaining unbound target protein level at 1000 nM by Kinomescan method relative to control
[11] = target: Epidermal growth factor receptor (Homo sapiens) (UniProt P00533); assay: Binding affinity to human partial length EGFR L747-T751del/Sins mutant expressed in bacterial expression system assessed as remaining unbound target protein level at 1000 nM by Kinomescan method relative to control; method in brief: as §2
[12] = target: Mitogen-activated protein kinase kinase kinase 20 (Homo sapiens) (UniProt Q9NYL2); assay: Binding affinity to wild-type human partial length ZAK (M1 to L331 residues) expressed in bacterial expression system assessed as remaining unbound target protein level at 1000 nM by Kinomescan method relative to control
[13] = target: Cyclin-dependent kinase 1/cyclin B1 (Homo sapiens, UniProt P06493); assay: Inhibition of recombinant full length His-tagged human CDK1/CyclinB expressed in baculovirus expression system
[14] = Tmax in beagle dog at 2 mg/kg, iv by LC-MS/MS analysis; format: ADME, organism-based, Canis lupus familiaris; conditions: in vivo
[15] = target: MAP kinase-activated protein kinase 2 (Homo sapiens) (UniProt P49137); assay: Binding affinity to wild-type human partial length MAPKAPK2 (V48 to D345 residues) expressed in bacterial expression system assessed as remaining unbound target protein level at 1000 nM by Kinomescan method relative to control; method in brief: as §3
[16] = target: Death-associated protein kinase 1 (Homo sapiens) (UniProt P53355); assay: Binding affinity to wild-type human partial length DAPK1 (M1 to F296 residues) expressed in bacterial expression system assessed as remaining unbound target protein level at 1000 nM by Kinomescan method relative to control; method in brief: as §1
[17] = target: Protein kinase C eta type (Homo sapiens) (UniProt P24723); assay: Binding affinity to wild-type human partial length PRKCH (S324 to P683 residues) expressed in bacterial expression system assessed as remaining unbound target protein level at 1000 nM by Kinomescan method relative to control
[18] = target: Myosin light chain kinase (Homo sapiens) (UniProt Q32MK0); assay: Binding affinity to wild-type human partial length MLCK (D488 to K800 residues) expressed in bacterial expression system assessed as remaining unbound target protein level at 1000 nM by Kinomescan method relative to control
[19] = tested on: Receptor-type tyrosine-protein kinase FLT3 (Homo sapiens), P36888 [D835V]; assay: Binding affinity to human partial length FLT3 D835V mutant (V592 to Y969 residues) expressed in bacterial expression system assessed as remaining unbound target protein level at 1000 nM by Kinomescan method relative to control; method in brief: as §2
[20] = tested on: Receptor-type tyrosine-protein kinase FLT3 (Homo sapiens), P36888 [UNDEFINED MUTATION]; assay: Binding affinity to human partial length FLT3 ITD/D835V double mutant expressed in bacterial expression system assessed as remaining unbound target protein level at 1000 nM by Kinomescan method relative to control; method in brief: as §2
[21] = target: Serine/threonine-protein kinase PAK 5 (Homo sapiens) (UniProt Q9P286); assay: Binding affinity to wild-type human partial length PAK7 (Y400 to H719 residues) expressed in bacterial expression system assessed as remaining unbound target protein level at 1000 nM by Kinomescan method relative to control
[22] = target: SNF-related serine/threonine-protein kinase (Homo sapiens) (UniProt Q9NRH2); assay: Binding affinity to wild-type human partial length SNRK (M1 to E339 residues) expressed in mammalian expression system assessed as remaining unbound target protein level at 1000 nM by Kinomescan method relative to control
SNF-related serine/threonine-protein kinase (Homo sapiens), sequence (Q9NRH2 whole entry, the tested form may be a part): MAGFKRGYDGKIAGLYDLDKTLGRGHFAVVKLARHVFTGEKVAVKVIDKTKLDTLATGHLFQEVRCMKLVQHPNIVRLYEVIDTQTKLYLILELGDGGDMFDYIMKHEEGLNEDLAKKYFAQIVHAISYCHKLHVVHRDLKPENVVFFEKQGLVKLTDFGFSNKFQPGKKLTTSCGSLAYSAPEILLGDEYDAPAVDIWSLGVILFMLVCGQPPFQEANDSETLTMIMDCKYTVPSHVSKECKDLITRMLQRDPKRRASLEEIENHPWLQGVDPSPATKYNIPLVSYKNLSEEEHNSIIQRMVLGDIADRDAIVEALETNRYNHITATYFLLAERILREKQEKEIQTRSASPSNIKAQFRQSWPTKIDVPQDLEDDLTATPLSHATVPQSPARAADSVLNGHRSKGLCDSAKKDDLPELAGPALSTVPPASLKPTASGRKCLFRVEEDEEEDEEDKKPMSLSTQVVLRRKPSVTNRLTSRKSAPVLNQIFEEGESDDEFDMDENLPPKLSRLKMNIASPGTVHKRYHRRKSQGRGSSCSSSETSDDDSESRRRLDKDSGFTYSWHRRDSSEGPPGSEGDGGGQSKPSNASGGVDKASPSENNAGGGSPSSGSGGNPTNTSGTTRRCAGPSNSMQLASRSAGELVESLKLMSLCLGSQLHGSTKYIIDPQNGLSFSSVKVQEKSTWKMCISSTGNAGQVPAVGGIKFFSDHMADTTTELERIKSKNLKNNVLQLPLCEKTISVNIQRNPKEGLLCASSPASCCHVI

Serine/threonine-protein kinase PAK 5 (Homo sapiens), sequence (Q9P286 whole entry, looked up, the tested form may be a part): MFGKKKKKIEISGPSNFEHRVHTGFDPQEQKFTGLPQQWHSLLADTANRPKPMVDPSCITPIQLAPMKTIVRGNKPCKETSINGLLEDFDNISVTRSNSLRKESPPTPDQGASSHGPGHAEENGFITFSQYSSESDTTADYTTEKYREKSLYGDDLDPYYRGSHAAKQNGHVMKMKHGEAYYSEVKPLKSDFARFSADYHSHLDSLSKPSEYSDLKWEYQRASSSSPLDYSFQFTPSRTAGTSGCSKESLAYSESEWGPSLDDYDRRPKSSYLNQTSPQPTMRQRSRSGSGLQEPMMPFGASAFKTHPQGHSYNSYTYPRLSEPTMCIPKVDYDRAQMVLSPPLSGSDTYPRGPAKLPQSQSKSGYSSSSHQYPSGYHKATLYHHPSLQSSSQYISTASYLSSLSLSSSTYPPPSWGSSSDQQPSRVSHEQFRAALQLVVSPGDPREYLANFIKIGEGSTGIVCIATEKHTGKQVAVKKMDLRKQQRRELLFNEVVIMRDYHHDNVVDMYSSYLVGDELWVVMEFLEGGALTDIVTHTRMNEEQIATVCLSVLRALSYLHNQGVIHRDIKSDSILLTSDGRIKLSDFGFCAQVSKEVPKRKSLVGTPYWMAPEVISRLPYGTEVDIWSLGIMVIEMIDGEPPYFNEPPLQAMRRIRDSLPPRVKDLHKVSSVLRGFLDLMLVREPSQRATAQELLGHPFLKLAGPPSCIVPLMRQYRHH
Membrane-associated tyrosine- and threonine-specific cdc2-inhibitory kinase (Homo sapiens), sequence (Q99640 whole entry, the tested form may be a part): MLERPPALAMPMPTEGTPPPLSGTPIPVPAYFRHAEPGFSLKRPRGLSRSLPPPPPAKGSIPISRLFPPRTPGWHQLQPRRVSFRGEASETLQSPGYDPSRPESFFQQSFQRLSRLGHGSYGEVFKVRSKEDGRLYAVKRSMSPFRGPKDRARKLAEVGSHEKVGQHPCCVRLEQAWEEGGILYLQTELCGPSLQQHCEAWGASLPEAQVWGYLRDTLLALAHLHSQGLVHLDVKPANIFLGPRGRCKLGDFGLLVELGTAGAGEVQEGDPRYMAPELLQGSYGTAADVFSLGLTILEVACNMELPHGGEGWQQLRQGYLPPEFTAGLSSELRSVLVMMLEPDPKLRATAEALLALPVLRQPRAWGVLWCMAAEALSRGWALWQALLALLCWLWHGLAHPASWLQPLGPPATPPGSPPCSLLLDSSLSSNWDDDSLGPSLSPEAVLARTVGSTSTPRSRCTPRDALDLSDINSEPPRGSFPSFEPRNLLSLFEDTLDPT
Myosin light chain kinase (Homo sapiens), sequence (Q32MK0 whole entry, the tested form may be a part): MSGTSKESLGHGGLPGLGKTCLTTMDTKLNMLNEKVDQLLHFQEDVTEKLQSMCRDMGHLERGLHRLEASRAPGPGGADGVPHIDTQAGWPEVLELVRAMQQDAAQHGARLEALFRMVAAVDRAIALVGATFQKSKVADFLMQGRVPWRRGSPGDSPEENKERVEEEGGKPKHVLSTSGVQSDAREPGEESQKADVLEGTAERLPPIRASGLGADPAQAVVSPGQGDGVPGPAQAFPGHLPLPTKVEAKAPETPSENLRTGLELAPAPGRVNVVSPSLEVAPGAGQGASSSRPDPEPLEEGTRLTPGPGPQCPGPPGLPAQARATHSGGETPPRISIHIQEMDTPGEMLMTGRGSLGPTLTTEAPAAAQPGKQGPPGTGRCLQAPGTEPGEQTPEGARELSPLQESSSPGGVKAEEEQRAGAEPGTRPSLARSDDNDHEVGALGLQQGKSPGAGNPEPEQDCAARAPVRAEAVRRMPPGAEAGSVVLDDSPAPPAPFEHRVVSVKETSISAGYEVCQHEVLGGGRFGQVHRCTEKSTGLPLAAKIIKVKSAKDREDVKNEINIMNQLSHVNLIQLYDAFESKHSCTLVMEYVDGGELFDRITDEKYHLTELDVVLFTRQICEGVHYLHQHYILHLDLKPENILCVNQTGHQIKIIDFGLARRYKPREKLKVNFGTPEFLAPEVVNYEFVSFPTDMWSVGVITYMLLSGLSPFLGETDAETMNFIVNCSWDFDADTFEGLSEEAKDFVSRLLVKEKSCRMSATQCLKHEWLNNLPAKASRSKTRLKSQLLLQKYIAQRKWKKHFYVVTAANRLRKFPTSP
Cyclin-dependent kinase 18 (Homo sapiens), sequence (Q07002 whole entry, the tested form may be a part): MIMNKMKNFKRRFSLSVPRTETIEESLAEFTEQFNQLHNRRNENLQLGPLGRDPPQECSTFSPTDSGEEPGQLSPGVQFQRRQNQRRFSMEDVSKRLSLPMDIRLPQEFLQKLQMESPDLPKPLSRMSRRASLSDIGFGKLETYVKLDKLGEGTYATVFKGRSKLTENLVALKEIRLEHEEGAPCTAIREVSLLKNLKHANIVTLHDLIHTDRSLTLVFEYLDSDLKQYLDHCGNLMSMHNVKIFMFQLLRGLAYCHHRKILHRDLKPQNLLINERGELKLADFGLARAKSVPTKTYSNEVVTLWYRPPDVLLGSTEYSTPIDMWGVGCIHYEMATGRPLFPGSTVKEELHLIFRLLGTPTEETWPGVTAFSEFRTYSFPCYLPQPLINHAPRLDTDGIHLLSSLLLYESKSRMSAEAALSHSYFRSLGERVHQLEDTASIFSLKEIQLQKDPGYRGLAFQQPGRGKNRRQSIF
Death-associated protein kinase 1 (Homo sapiens), sequence (P53355 whole entry, looked up, the tested form may be a part): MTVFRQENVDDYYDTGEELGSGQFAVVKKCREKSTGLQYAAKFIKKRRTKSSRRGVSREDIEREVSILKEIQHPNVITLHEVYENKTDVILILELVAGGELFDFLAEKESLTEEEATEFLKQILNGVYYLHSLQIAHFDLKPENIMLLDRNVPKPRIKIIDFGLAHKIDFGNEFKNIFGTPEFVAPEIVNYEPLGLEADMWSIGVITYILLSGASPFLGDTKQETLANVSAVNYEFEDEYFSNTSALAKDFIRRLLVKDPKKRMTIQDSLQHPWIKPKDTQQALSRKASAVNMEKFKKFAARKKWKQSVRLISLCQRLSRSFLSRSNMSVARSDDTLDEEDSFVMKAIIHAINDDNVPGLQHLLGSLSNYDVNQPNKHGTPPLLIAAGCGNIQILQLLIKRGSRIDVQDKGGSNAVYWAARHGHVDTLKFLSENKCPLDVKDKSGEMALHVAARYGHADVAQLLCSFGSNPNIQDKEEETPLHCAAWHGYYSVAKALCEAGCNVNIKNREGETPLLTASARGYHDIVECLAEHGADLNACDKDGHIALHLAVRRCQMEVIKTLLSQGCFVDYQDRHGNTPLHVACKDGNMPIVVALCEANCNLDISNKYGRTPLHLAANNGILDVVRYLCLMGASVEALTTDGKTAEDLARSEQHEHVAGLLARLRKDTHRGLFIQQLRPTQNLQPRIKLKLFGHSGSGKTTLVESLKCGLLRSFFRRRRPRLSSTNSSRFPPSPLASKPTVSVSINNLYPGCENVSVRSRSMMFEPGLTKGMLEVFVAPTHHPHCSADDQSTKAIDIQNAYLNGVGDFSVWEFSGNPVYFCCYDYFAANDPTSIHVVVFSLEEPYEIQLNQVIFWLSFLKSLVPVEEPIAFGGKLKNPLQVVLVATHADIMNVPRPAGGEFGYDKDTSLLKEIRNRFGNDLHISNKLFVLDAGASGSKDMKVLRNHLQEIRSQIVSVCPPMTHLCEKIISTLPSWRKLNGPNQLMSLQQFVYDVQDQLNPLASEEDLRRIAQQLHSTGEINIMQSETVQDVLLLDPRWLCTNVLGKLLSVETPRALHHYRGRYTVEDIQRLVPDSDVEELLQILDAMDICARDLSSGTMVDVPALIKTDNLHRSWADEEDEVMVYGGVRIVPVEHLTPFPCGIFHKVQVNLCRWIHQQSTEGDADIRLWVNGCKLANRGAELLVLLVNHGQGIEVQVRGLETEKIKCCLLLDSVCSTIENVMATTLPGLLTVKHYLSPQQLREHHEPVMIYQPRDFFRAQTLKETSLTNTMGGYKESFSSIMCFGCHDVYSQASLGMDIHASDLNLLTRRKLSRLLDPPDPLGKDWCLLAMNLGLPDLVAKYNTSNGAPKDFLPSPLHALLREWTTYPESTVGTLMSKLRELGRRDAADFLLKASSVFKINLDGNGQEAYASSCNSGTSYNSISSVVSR

COCCN[C@H]1CC[C@H](Nc2cc(-c3csc(NCC4(C#N)CCOCC4)n3)c(Cl)cn2)CC1
Activity [1]: 100%
Activity [2]: 100%
Activity [3]: 92%
Activity [4]: 49%
Activity [5]: 100%
Activity [6]: 97%
Activity [7]: 86%
Activity [8]: 87%
Activity [9]: 71%
Activity [10]: 97%
Activity [11]: 90%
Activity [12]: 96%
IC50 [13]: 1.34 µM
Tmax [14]: 1.2 min
Activity [15]: 99%
Activity [16]: 80%
Activity [17]: 98%
Activity [18]: 100%
Activity [19]: 88%
Activity [20]: 65%
Activity [21]: 98%
Activity [22]: 100%
